Results of several laboratories.
Lines come from different studies, so protocols differ. ≈ marks a conversion by molar mass, not a printed value.

| Structure (SMILES) | organism | test | system | conditions | measurement | value |
| --- | --- | --- | --- | --- | --- | --- |
| CC(C)C(C)CCCCCCCCCCCc1cc(O)cc(O)c1 (stereo not drawn) | Listeria monocytogenes | microbial growth | ATCC19115 |  | IC50 | 34.2 µM |
| CC1(C)S[C@@H]2[C@H](NC(=O)[C@H](N)c3ccccc3)C(=O)N2[C@H]1C(=O)O | Proteus vulgaris | microbial growth, well diffusion | ATCC13315 | 60000 µg/mL | inhibition zone | 25 mm |
| CCC[C@H]1CN(c2cccc(OC(F)(F)F)c2)C(=O)CN1Cc1cncn1Cc1ccc(Br)cc1 | Cryptococcus neoformans | microbial growth, broth dilution |  |  | MIC | 3 to 6 µM |
| CCCCCC/C=C\CCCCCCCCCC(=O)NP(=O)(O)O | Bacillus subtilis | microbial growth | ATCC23857 |  | MIC | 100 µg/mL |
| CCCCCOc1ccc(-c2cc(-c3ccc(C(=O)N[C@H]4C[C@@H](O)[C@@H](O)NC(=O)[C@@H]5[C@@H](O)[C@@H](C)CN5C(=O)[C@H]([C@H](O)CC(N)=O)NC(=O)[C@H]([C@H](O)[C@@H](O)c5ccc(O)c(OS(=O)(=O)O)c5)NC(=O)[C@@H]5C[C@@H](O)CN5C(=O)[C@H]([C@@H](C)O)NC4=O)cc3)no2)cc1 | Nakaseomyces glabratus | microbial growth |  |  | MIC50 | 0.06 µg/mL |
| C[C@@H]1[C@H](O)[C@@H](C)/C=C/C=C/C=C/C=C/C=C/C=C/C=C/[C@H](O[C@@H]2O[C@H](C)[C@@H](O)[C@H](N)[C@@H]2O)C[C@@H]2O[C@](O)(C[C@@H](O)C[C@@H](O)[C@H](O)CC[C@@H](O)C[C@@H](O)CC(=O)O[C@H]1C)C[C@H](O)[C@H]2C(=O)O | Cryptococcus neoformans | microbial growth | ATCC90113 |  | MIC | 1.25 µg/mL |
| CCCCCCCCCCCCCCCC(=O)C(F)(F)P(=O)(O)O | Bacillus subtilis | microbial growth | ATCC23857 |  | MIC | 200 µg/mL |
| CCOC(=O)c1ccccc1S(=O)(=O)NC(=O)Nc1nc(Cl)cc(OC)n1 | Nakaseomyces glabratus | microbial growth, broth dilution |  | 48 h | MIC50 | 5.6 µM |
| O=C(CCCCCCCCCCOc1ccccc1)CP(=O)(O)O | Bacillus subtilis | microbial growth | ATCC23857 |  | MIC | > 200 µg/mL |
| CC[C@H](C)C[C@H](C)CCCCCCCCC(=O)N[C@H]1C[C@@H](O)[C@@H](NCCN)NC(=O)[C@@H]2[C@@H](O)CCN2C(=O)[C@H]([C@H](O)CCN)NC(=O)[C@H]([C@H](O)[C@@H](O)c2ccc(O)cc2)NC(=O)[C@@H]2C[C@@H](O)CN2C(=O)[C@H]([C@@H](C)O)NC1=O | Nakaseomyces glabratus | microbial growth, broth dilution | MY1381 |  | MIC | 0.25 µg/mL |
| Cc1ccccc1C(=O)NN=Cc1ccc(O)c(Br)c1 | Cryptococcus neoformans | microbial killing |  |  | MFC | 4 µg/mL (≈ 12 µM) |
| CCCCCCCCCCCCCCCc1cc(O)cc(O)c1 | Listeria monocytogenes | microbial growth | ATCC19115 |  | IC50 | > 200 µM |
| CCCCCCCC/C=C\CCCCCCCCNC(=O)CP(=O)(O)O | Bacillus subtilis | microbial growth | ATCC23857 |  | MIC | 200 µg/mL |
| CC(C)CCCCCCCCCCCCCCc1cc(O)cc(O)c1 | Listeria monocytogenes | microbial growth | ATCC19115 |  | IC50 | 20.3 µM |
| CCCSc1ccc2nc(NC(=O)OC)[nH]c2c1 | Cryptococcus neoformans | microbial growth, broth dilution |  | 72 h, clinical isolate | IC50 | 1.25 µM |
